Activity and IC50 data for 1 molecule are collected here from ChEMBL document CHEMBL5678805, “Intermittent administration of MEK inhibitor GDC-0973 plus PI3K inhibitor GDC-0941 triggers robust apoptosis and tumor growth inhibition” (Cancer Res, 2012).

The test system of assay [1] is Malme-3M. The assay is described as follows: Antiproliferative activity against human Malme-3M cells assessed reduction in cell viability incubated for 4 days in presence of 4-(2-(1H-indazol-4-yl)-6-((4-(methylsulfonyl)piperazin-1-yl)methyl)thieno[3,2-d]pyrimidin-4-yl)morpholine by celltiter-glo assay. It counts as functional. The settings on record: time 4 day. In short, it runs like this: (§1)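 4-day CellTiter-Glo viability read-out on melanoma lines, cells exposed to increasing concentrations of each inhibitor alone and in combination.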

For assay [2], the target named is Fibroblast growth factor receptor 3 (Homo sapiens, UniProt P22607). The experiment in a line: Inhibition of FGFR3 (unknown origin).
The target in assay [3] is Tyrosine-protein kinase BTK (Homo sapiens, UniProt Q06187). The experiment in a line: Inhibition of Btk (unknown origin).
The test system of assay [4] is A2058. The assay is described as follows: Antitumor activity against human A2058 cells harboring BRAF V600E/PTEN deletion mutant xenografted in mouse assessed as increase in Bims level at 15 mg/kg, po administered every third day for 21 days and measured after 8 hrs post dose in presence of 4-(2-(1H-indazol-4-yl)-6-((4-(methylsulfonyl)piperazin-1-yl)methyl)thieno[3,2-d]pyrimidin-4-yl)morpholine by Western blot analysis. It counts as functional, organism-based. To be noted: time 512.0 hrs. For orientation: In xenograft studies the graft and the host belong to different species.

In assay [5] the test system is 888-mel. The assay is described as follows: Induction of apoptosis in human 888-mel cells assessed as increase in cleaved PARP level incubated for 24 hrs in presence of 4-(2-(1H-indazol-4-yl)-6-((4-(methylsulfonyl)piperazin-1-yl)methyl)thieno[3,2-d]pyrimidin-4-yl)morpholine by immunoblotting analysis. It counts as functional, cell-based.
The target in assay [6] is Homeodomain-interacting protein kinase 1 (Homo sapiens, UniProt Q86Z02). The assay is described as follows: Inhibition of HIPK1 (unknown origin).
Assay [7] addresses Dual specificity protein kinase CLK3 (Homo sapiens, UniProt P49761). The experiment in a line: Inhibition of CLK3 (unknown origin).
Assay [8] has as its system Hs 695T. The assay is described as follows: Antiproliferative activity against human Hs 695T cells assessed reduction in cell viability incubated for 4 days in presence of 4-(2-(1H-indazol-4-yl)-6-((4-(methylsulfonyl)piperazin-1-yl)methyl)thieno[3,2-d]pyrimidin-4-yl)morpholine by celltiter-glo assay. It counts as functional. To be noted: time 4 day. In short, it runs like this: as §1
Background: ATP-based viability assays read luminescence as a measure of living cells.

SMILES strings stand for the structures. Active and inactive are the calls of the source. The rule behind the calls is not given here.

Chain of Homeodomain-interacting protein kinase 1 (Q86Z02 whole entry): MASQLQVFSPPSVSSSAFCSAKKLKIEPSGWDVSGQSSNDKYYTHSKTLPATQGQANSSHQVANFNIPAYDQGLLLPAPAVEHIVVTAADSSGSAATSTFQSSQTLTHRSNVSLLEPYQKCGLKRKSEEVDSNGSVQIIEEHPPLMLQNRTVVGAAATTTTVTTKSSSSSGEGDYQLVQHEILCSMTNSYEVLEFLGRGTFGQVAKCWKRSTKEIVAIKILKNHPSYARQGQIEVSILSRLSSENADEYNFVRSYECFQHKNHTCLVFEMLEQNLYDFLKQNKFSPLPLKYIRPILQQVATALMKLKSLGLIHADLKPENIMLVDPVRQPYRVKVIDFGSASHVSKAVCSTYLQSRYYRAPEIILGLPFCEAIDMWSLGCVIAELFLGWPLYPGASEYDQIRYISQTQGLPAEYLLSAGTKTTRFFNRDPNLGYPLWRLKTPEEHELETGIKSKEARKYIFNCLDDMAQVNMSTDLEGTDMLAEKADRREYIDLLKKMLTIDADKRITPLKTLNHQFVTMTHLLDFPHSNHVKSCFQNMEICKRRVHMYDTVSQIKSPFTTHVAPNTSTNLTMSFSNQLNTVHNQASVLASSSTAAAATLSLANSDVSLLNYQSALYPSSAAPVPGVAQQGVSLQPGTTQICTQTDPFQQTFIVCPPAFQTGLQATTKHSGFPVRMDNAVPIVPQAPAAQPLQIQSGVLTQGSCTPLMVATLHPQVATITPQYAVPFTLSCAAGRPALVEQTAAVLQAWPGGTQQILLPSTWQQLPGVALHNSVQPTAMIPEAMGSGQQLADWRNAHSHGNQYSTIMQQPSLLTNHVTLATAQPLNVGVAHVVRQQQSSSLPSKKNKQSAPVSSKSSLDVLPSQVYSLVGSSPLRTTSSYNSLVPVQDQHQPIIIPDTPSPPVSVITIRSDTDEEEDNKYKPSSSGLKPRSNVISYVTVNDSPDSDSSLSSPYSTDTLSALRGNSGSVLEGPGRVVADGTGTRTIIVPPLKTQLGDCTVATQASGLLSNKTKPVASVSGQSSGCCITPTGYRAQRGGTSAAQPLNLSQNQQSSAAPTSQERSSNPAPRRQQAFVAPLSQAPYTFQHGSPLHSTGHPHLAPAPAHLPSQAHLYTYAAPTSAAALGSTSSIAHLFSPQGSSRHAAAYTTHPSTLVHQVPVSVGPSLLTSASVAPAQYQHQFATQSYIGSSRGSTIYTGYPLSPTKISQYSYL
Chain of Dual specificity protein kinase CLK3 (P49761 whole entry): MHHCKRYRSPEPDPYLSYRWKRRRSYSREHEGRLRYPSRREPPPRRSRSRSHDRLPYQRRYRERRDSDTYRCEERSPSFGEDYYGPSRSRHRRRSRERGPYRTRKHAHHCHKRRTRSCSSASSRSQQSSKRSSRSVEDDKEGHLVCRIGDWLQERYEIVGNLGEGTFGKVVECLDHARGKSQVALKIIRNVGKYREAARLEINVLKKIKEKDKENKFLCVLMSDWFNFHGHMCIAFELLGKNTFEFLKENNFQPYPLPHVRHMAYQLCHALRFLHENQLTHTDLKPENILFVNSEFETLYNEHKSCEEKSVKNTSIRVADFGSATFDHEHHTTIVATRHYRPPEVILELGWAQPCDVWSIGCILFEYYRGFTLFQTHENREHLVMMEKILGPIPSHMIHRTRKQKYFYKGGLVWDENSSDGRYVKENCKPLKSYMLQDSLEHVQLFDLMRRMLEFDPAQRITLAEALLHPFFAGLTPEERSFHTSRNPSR
Chain of Tyrosine-protein kinase BTK (Q06187 whole entry): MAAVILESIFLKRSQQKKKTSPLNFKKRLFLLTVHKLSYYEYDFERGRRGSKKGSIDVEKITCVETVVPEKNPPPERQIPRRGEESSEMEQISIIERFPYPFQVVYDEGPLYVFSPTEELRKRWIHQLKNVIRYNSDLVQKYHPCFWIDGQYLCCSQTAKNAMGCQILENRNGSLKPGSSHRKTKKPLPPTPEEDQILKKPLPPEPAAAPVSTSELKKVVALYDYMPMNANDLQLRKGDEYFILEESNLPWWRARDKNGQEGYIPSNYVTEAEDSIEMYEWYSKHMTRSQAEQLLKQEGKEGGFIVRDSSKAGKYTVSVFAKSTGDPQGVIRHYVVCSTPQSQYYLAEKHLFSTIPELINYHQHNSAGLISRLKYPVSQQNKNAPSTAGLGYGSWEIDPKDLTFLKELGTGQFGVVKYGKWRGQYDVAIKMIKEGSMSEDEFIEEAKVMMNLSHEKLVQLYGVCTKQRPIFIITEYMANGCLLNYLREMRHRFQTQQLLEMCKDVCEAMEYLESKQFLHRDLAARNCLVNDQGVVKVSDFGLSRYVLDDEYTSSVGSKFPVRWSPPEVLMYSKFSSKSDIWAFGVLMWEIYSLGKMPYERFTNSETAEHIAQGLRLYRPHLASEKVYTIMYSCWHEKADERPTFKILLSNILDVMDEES
Chain of Fibroblast growth factor receptor 3 (P22607 whole entry): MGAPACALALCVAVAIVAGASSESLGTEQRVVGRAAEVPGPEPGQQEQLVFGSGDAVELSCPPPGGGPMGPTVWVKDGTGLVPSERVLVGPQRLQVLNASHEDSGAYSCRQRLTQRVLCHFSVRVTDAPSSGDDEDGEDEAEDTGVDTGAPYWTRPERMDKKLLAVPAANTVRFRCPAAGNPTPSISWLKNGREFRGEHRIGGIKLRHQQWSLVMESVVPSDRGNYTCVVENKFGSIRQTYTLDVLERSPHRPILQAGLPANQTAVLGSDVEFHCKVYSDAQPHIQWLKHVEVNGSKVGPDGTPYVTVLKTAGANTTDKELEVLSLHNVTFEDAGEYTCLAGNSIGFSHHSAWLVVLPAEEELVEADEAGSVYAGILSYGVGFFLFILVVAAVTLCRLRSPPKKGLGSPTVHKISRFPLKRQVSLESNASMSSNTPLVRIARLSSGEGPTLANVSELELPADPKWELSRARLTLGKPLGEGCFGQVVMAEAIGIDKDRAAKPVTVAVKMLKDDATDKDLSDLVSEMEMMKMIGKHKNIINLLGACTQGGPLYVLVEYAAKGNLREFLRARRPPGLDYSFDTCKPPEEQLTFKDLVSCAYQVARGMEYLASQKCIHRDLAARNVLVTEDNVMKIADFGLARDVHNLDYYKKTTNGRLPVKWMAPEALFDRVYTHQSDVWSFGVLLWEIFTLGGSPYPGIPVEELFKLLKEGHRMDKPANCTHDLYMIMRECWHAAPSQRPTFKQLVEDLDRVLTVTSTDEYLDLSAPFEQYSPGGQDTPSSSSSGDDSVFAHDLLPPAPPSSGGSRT

For the molecule `O=C(c1ccc(F)c(F)c1Nc1ccc(I)cc1F)N1CC(O)([C@@H]2CCCCN2)C1` [COBIMETINIB], the Activity in assay [1] and in assay [8] was 60% throughout. The IC50 in assay [2], in assay [3], in assay [6] and in assay [7] was > 10 µM throughout. Also, the outcome in assay [4] and in assay [5] was Active.

The IC50 is the concentration that gives 50% inhibition. Low values mean inhibition by little substance, high ones a need for much substance.
